Data: ChEMBL document CHEMBL1926569, “Novel (E)-1-(4-methyl-2-(alkylamino)thiazol-5-yl)-3-arylprop-2-en-1-ones as potent antimicrobial agents” (2011)
Values after ≈ are worked out from the molar mass of the structure shown.

Legend:
[1] = system: Candida albicans; test: Antifungal activity against Candida albicans isolated from human incubated for 72 hrs followed by serial sub-cultivation for 72 hrs by serial dilution technique; assay type: functional
How it was run: (§1)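 MFC: material from 72 h malt broth microdilution wells was serially sub-cultured into fresh broth plates and incubated a further 72 h at 28 °C. Fungicidal concentration is taken from growth after sub-culture. Duplicate, repeated three times.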

[2] = system: Aspergillus niger; test: Antifungal activity against Aspergillus niger ATCC 6275 after 72 hrs by serial dilution technique; assay type: functional; details: ATCC 6275, 72 h
How it was run: (§2)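 Modified microdilution in 96-well plates. Fungi were kept on malt agar at 4 °C. Spores were washed off in sterile 0.85% saline with 0.1% Tween 80. Compounds were dissolved at 1 mg/ml in 5% DMSO with 0.1% Tween 80 and added to malt broth with inoculum. Plates were shaken at 160 rpm for 72 h at 28 °C. Duplicate, repeated three times.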

[3] = system: Pseudomonas aeruginosa; test: Antibacterial activity against Pseudomonas aeruginosa ATCC 27853 incubated for 24 hrs followed by serial sub-cultivation for 24 hrs by microdilution; assay type: functional; details: ATCC 27853, 24 h
How it was run: (§3)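 MBC: after the 24 h LB broth microdilution (1.0 × 10⁴ CFU per well, 160 rpm), wells were serially sub-cultured into fresh broth plates and incubated a further 24 h. MBC is the lowest concentration with no visible growth, taken as 99.5% killing of the original inoculum. Duplicate, repeated three times.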

[4] = system: Penicillium ochrochloron; test: Antifungal activity against Penicillium ochrochloron ATCC 9112 after 72 hrs by serial dilution technique; assay type: functional; details: ATCC 9112, 72 h; how it was run: as §2
[5] = system: Aspergillus niger; test: Ratio of bifonazole to compound for Aspergillus niger ATCC 6275; assay type: functional
[6] = system: Escherichia coli; test: Antibacterial activity against Escherichia coli ATCC 35210 after 24 hrs by microdilution method; assay type: functional; details: ATCC 35210, 24 h
How it was run: (§4)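 Broth microdilution in 96-well plates. Bacterial suspensions were adjusted in sterile saline to 1.0 × 10⁵ CFU/ml, prepared daily and kept at 4 °C. Compound was added to LB broth with 1.0 × 10⁴ CFU per well and shaken at 160 rpm for 24 h at […] (so in the source). MIC is the lowest concentration with no visible growth under a binocular microscope. OD655 was also read. Duplicate, repeated three times.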

[7] = system: Staphylococcus aureus; test: Antibacterial activity against Staphylococcus aureus ATCC 6538 after 24 hrs by microdilution method; assay type: functional; details: ATCC 6538, 24 h; how it was run: as §4
[8] = system: Aspergillus ochraceus; test: Antifungal activity against Aspergillus ochraceus after 72 hrs by serial dilution technique
[9] = system: Trichoderma viride; test: Ratio of bifonazole to compound for Trichoderma viride IAM 5061; assay type: functional
[10] = system: Staphylococcus aureus; test: Antibacterial activity against Staphylococcus aureus ATCC 6538 incubated for 24 hrs followed by serial sub-cultivation for 24 hrs by microdilution method; assay type: functional; details: ATCC 6538, 24 h; how it was run: as §3
[11] = system: Penicillium ochrochloron; test: Ratio of ketoconazole to compound for Penicillium ochrochloron ATCC 9112; assay type: functional
[12] = system: Talaromyces funiculosus; test: Antifungal activity against Penicillium funiculosum ATCC 36839 after 72 hrs by serial dilution technique; assay type: functional; details: ATCC 36839, 72 h; how it was run: as §2
[13] = system: Candida albicans; test: Ratio of bifonazole to compound for Candida albicans isolated from human; assay type: functional
[14] = system: Penicillium ochrochloron; test: Ratio of bifonazole to compound for Penicillium ochrochloron ATCC 9112; assay type: functional
[15] = system: Aspergillus fumigatus; test: Ratio of ketoconazole to compound for Aspergillus fumigatus isolated from human; assay type: functional
[16] = system: Aspergillus flavus; test: Antifungal activity against Aspergillus flavus ATCC 9643 after 72 hrs by serial dilution technique; assay type: functional; details: ATCC 9643, 72 h; how it was run: as §2
[17] = system: Micrococcus flavus; test: Antibacterial activity against Micrococcus flavus ATCC 10240 incubated for 24 hrs followed by serial sub-cultivation for 24 hrs by microdilution; assay type: functional; details: ATCC 10240, 24 h; how it was run: as §3
[18] = system: Aspergillus flavus; test: Antifungal activity against Aspergillus flavus ATCC 9643 incubated for 72 hrs followed by serial sub-cultivation for 72 hrs by serial dilution technique; assay type: functional; details: ATCC 9643, 72 h; how it was run: as §1
[19] = system: Enterococcus faecalis; test: Antibacterial activity against Enterococcus faecalis isolated from human incubated for 24 hrs followed by serial sub-cultivation for 24 hrs by microdilution; assay type: functional; how it was run: as §3
[20] = system: Listeria monocytogenes; test: Antibacterial activity against Listeria monocytogenes NCTC 7973 incubated for 24 hrs followed by serial sub-cultivation for 24 hrs by microdilution; assay type: functional; details: NCTC 7973, 24 h; how it was run: as §3
[21] = system: Listeria monocytogenes; test: Antibacterial activity against Listeria monocytogenes NCTC 7973 after 24 hrs by microdilution method; assay type: functional; details: NCTC 7973, 24 h; how it was run: as §4
[22] = system: Trichoderma viride; test: Antifungal activity against Trichoderma viride IAM 5061 incubated for 72 hrs followed by serial sub-cultivation for 72 hrs by serial dilution technique; assay type: functional; details: IAM 5061, 72 h; how it was run: as §1
[23] = system: Aspergillus ochraceus; test: Ratio of bifonazole to compound for Aspergillus ochraceus ATCC 12066; assay type: functional
[24] = system: Bacillus cereus; test: Antibacterial activity against clinical isolate of Bacillus cereus incubated for 24 hrs followed by serial sub-cultivation for 24 hrs by microdilution; assay type: functional; how it was run: as §3
[25] = system: Aspergillus niger; test: Antifungal activity against Aspergillus niger ATCC 6275 incubated for 72 hrs followed by serial sub-cultivation for 72 hrs by serial dilution technique; assay type: functional; details: ATCC 6275, 72 h; how it was run: as §1
[26] = system: Pseudomonas aeruginosa; test: Antibacterial activity against Pseudomonas aeruginosa ATCC 27853 after 24 hrs by microdilution method; assay type: functional; details: ATCC 27853, 24 h; how it was run: as §4
[27] = system: Salmonella typhimurium; test: Antibacterial activity against Salmonella Typhimurium ATCC 13311 incubated for 24 hrs followed by serial sub-cultivation for 24 hrs by microdilution; assay type: functional, Salmonella enterica subsp. enterica serovar Typhimurium; details: Salmonella enterica, ATCC 13311, 24 h; how it was run: as §3
[28] = system: Salmonella typhimurium; test: Antibacterial activity against Salmonella Typhimurium ATCC 13311 after 24 hrs by microdilution method; assay type: functional, Salmonella enterica subsp. enterica serovar Typhimurium; details: Salmonella enterica, ATCC 13311, 24 h; how it was run: as §4
[29] = system: Penicillium ochrochloron; test: Antifungal activity against Penicillium ochrochloron ATCC 9112 incubated for 72 hrs followed by serial sub-cultivation for 72 hrs by serial dilution technique; assay type: functional; details: ATCC 9112, 72 h; how it was run: as §1
[30] = system: Trichoderma viride; test: Antifungal activity against Trichoderma viride IAM 5061 after 72 hrs by serial dilution technique; assay type: functional; details: IAM 5061, 72 h; how it was run: as §2
[31] = system: Candida albicans; test: Antifungal activity against Candida albicans isolated from human after 72 hrs by serial dilution technique; assay type: functional; how it was run: as §2
[32] = system: Aspergillus ochraceus; test: Antifungal activity against Aspergillus ochraceus ATCC 12066 after 72 hrs by serial dilution technique; assay type: functional; details: ATCC 12066, 72 h; how it was run: as §2
[33] = system: Pseudomonas aeruginosa; test: Ratio of ampicillin MIC to compound MIC for Pseudomonas aeruginosa ATCC 27853; assay type: functional
[34] = system: Talaromyces funiculosus; test: Ratio of bifonazole to compound for Penicillium funiculosum ATCC 36839; assay type: functional
[35] = system: Candida albicans; test: Ratio of ketoconazole to compound for Candida albicans isolated from human; assay type: functional
[36] = system: Aspergillus fumigatus; test: Antifungal activity against Aspergillus fumigatus isolated from human incubated for 72 hrs followed by serial sub-cultivation for 72 hrs by serial dilution technique; assay type: functional; how it was run: as §1
[37] = system: Escherichia coli; test: Antibacterial activity against Escherichia coli ATCC 35210 incubated for 24 hrs followed by serial sub-cultivation for 24 hrs by microdilution; assay type: functional; details: ATCC 35210, 24 h; how it was run: as §3
[38] = system: Talaromyces funiculosus; test: Antifungal activity against Penicillium funiculosum ATCC 36839 incubated for 72 hrs followed by serial sub-cultivation for 72 hrs by serial dilution technique; assay type: functional; details: ATCC 36839, 72 h; how it was run: as §1
[39] = system: Enterococcus faecalis; test: Antibacterial activity against Enterococcus faecalis isolated from human after 24 hrs by microdilution method; assay type: functional; how it was run: as §4
[40] = system: Aspergillus ochraceus; test: Ratio of ketoconazole to compound for Aspergillus ochraceus ATCC 12066; assay type: functional
[41] = system: Bacillus cereus; test: Antibacterial activity against clinical isolate of Bacillus cereus after 24 hrs by microdilution method; assay type: functional; how it was run: as §4
[42] = system: Aspergillus ochraceus; test: Antifungal activity against Aspergillus ochraceus ATCC 12066 incubated for 72 hrs followed by serial sub-cultivation for 72 hrs by serial dilution technique; assay type: functional; details: ATCC 12066, 72 h; how it was run: as §1
[43] = system: Micrococcus flavus; test: Antibacterial activity against Micrococcus flavus ATCC 10240 after 24 hrs by microdilution method; assay type: functional; details: ATCC 10240, 24 h; how it was run: as §4

- MIC [2]: 44.5 µM (≈ 15 µg/mL)
- MIC [4]: 29.7 µM (≈ 10 µg/mL)
- MIC [6]: 74.2 µM (≈ 25 µg/mL)
- MIC [7]: 59.3 µM (≈ 20 µg/mL)
- MIC [8]: 29.7 µM (≈ 10 µg/mL)
- MIC [12]: 29.7 µM (≈ 10 µg/mL)
- MIC [16]: 29.7 µM (≈ 10 µg/mL)
- MIC [21]: 89 µM (≈ 30 µg/mL)
- MIC [26]: 74.2 µM (≈ 25 µg/mL)
- MIC [28]: 59.3 µM (≈ 20 µg/mL)
- MIC [30]: 29.7 µM (≈ 10 µg/mL)
- MIC [31]: 44.5 µM (≈ 15 µg/mL)
- MIC [32]: 29.7 µM (≈ 10 µg/mL)
- MIC [39]: 74.2 µM (≈ 25 µg/mL)
- MIC [41]: 99.3 µM (≈ 33.5 µg/mL)
- MIC [43]: 14.8 µM (≈ 4.99 µg/mL)
SMILES: CNc1nc(C)c(C(=O)/C=C/c2cccc(Br)c2)s1
- MFC [1]: 59.3 µM (≈ 20 µg/mL)
- MBC [3]: 74.2 µM (≈ 25 µg/mL)
- Ratio [5]: 10
- Ratio [9]: 10
- MBC [10]: 74.2 µM (≈ 25 µg/mL)
- Ratio [11]: 10
- Ratio [13]: 10
- Ratio [14]: 10
- Ratio [15]: 10
- MBC [17]: 59.3 µM (≈ 20 µg/mL)
- MFC [18]: 74.2 µM (≈ 25 µg/mL)
- MBC [19]: 74.2 µM (≈ 25 µg/mL)
- MBC [20]: 89 µM (≈ 30 µg/mL)
- MFC [22]: 59.3 µM (≈ 20 µg/mL)
- Ratio [23]: 10
- MBC [24]: 74.2 µM (≈ 25 µg/mL)
- MFC [25]: 59.3 µM (≈ 20 µg/mL)
- MBC [27]: 74.2 µM (≈ 25 µg/mL)
- MFC [29]: 59.3 µM (≈ 20 µg/mL)
- Ratio [33]: 10
- Ratio [34]: 10
- Ratio [35]: 10
- MFC [36]: 59.3 µM (≈ 20 µg/mL)
- MBC [37]: 74.2 µM (≈ 25 µg/mL)
- MFC [38]: 59.3 µM (≈ 20 µg/mL)
- Ratio [40]: 10
- MFC [42]: 59.3 µM (≈ 20 µg/mL)
